Series [1] addresses T1, WT SaPC (Staphylococcus aureus, UniProt A0A0H3JRU9). The experiment in a line: Pyruvate carboxylation inhibition assay with CT domain inhibitors. The series is classed as biochemical. Particulars: SaPC; CT domain inhibitors. Summed up:
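WT SaPC (5 μg/mL) was pre-incubated with inhibitor and acetyl-CoA, and the reaction was started with 10× substrate mix (final 25 mM NaHCO3, 2.5 mM ATP, 12 mM pyruvate). MDH-coupled (10 U/mL MDH, 0.12 mM NADH); change in A340 monitored. Inhibitor 0–1 mM or 0–50 mM by compound. MDH-only controls. Triplicate; SD of three trials.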

Series [2] deals with T2, E418A SaPC (Staphylococcus aureus, UniProt A0A0H3JRU9, E418A). Kind of series: Pyruvate carboxylation inhibition assay with CT domain inhibitors. The series is classed as biochemical. The settings on record: for change of inhibition in the presence of acetyl-CoA: 500 μM acetyl-CoA.
Series [3] has as its target T1, WT SaPC. Kind of series: Pyruvate carboxylation assay. It is filed as biochemical. Particulars: for h (Hill coefficient) / Ka (apparent activation constant): Table 1; for increase of apparent Ka in the presence of L-aspartate: 20 mM L-aspartate vs none.
Series [4] addresses T2, E418A SaPC. The experiment in a line: Pyruvate carboxylation assay. It is filed as biochemical. Particulars: up to 100 mM, nonspecific inhibition above 100 mM.
The target in series [5] is K46A SaPC (Staphylococcus aureus, UniProt A0A0H3JRU9, K46A). The experiment in a line: Pyruvate carboxylation assay. The series is classed as biochemical. Particulars: K46A SaPC; up to 100 mM; nonspecific inhibition above 100 mM.
Series [6] deals with SaPC. Particulars: cited from earlier work.
Series [7] concerns the target R21A SaPC (Staphylococcus aureus, UniProt A0A0H3JRU9, R21A). The experiment in a line: Pyruvate carboxylation assay. It is filed as biochemical. Particulars: R21A SaPC; up to 100 mM; nonspecific inhibition above 100 mM.
Series [8] concerns PC. The settings on record: lacks the nucleotidyl portion; cited from earlier work.
The target of series [9] is ΔBCΔBCCP SaPC (Staphylococcus aureus (strain Mu50 / ATCC 700699)). The experiment in a line: SEC. For orientation: SEC sorts molecules by how far they enter the pores of the column.
Series [10] deals with the molecule itself. The experiment in a line: SEC.
Setting [11] is: Acyl-CoA alone, fit to Equation 1 (3′5′ diphosphoadenosine: Equation 2).

Positions count from the first letter of the chain named. Numbers in names are those of the source.

As a reminder, the stoichiometry N is the number of molecules, sites or subunits per partner or assembly.

Turning to `O=C(O)C(O)=Cc1ccc2ccccc2n1` [2-hydroxy-3-(quinoline-2-yl)propenoic acid], in series [1], the “change of potency in the presence of acetyl-CoA” value was “significantly reduced potency”. Further, in series [2], the “inhibition of pyruvate carboxylation” value is “inhibited” and the “change of inhibition in the presence of acetyl-CoA” value is “unchanged”.

Regarding `Nc1ncnc2c1ncn2[C@@H]1O[C@H](COP(=O)(O)O)[C@@H](OP(=O)(O)O)[C@H]1O` [3′5′ diphosphoadenosine, 3’5’-diphosphoadenosine], the “h (Hill coefficient)” value in series [3] (Acyl-CoA alone) was determined as 1.6 ± 0.7. The “Ka (apparent activation constant)” value in [3] (setting [11]) is 5900 ± 3100 µM. Also, the “concentration range in which SaPC is activated” value in series [3] (WT SaPC (Figure S2)) is given as “up to 7 mM”. The “concentration at which inhibitory” value in [3] (WT SaPC (Figure S2), attributed to competition with ATP in BC domain) is given as “greater than 7 mM”. In addition, the “estimated apparent Ka” value in series [3] (WT SaPC, fit to Equation 2, Ki fixed at 5 mM) was ~ 5.9 mM.

`CC(=O)NCCNC(=O)CCNC(=O)[C@H](O)C(C)(C)COP(=O)(O)OP(=O)(O)OC[C@H]1O[C@@H](n2cnc3c(N)ncnc32)[C@H](O)[C@@H]1OP(=O)(O)O` [Acetyl-aza(dethia)-CoA, acetyl-aza(dethia)-CoA]: the “h (Hill coefficient)” value in series [3] (Acyl-CoA alone) is recorded as 1.3 ± 0.4. The “Ka (apparent activation constant)” value in series [3] (setting [11]) stood at 2500 ± 1000 µM.

For the molecule `CC(=O)CCCNC(=O)CCNC(=O)[C@H](O)C(C)(C)COP(=O)(O)OP(=O)(O)OC[C@H]1O[C@@H](n2cnc3c(N)ncnc32)[C@H](O)[C@@H]1OP(=O)(O)O` [Acetyl-carba(dethia)-CoA, acetyl-carba(dethia)-CoA], the “Ka (apparent activation constant)” value was found to be 190 ± 10 µM in series [3] (Acyl-CoA + 20 mM L-aspartate) and 53 ± 4 µM in [3] (setting [11]). Besides, the “h (Hill coefficient)” value in series [3] (Acyl-CoA + 20 mM L-aspartate) turned out to be 3.1 ± 0.6; in series [3] (Acyl-CoA alone), 1.5 ± 0.2. The “increase of apparent Ka in the presence of L-aspartate” value in series [3] (WT SaPC) is on record as ~ 4 fold.

For `CC(=O)OCCNC(=O)CCNC(=O)[C@H](O)C(C)(C)COP(=O)(O)OP(=O)(O)OC[C@H]1O[C@@H](n2cnc3c(N)ncnc32)[C@H](O)[C@@H]1OP(=O)(O)O` [Acetyl-oxa(dethia)-CoA, acetyl-oxa(dethia)-CoA], the “Ka (apparent activation constant)” value in series [3] (Acyl-CoA + 20 mM L-aspartate) is 270 ± 20 µM; in series [3] (setting [11]) it was 73 ± 11 µM. Further, the “h (Hill coefficient)” value in series [3] (Acyl-CoA + 20 mM L-aspartate) is recorded as 3.3 ± 0.7; in [3] (Acyl-CoA alone), 1.5 ± 0.3. Moreover, the “increase of apparent Ka in the presence of L-aspartate” value in series [3] (WT SaPC) was ~ 4 fold.

Turning to `N[C@@H](CC(=O)O)C(=O)O` [L-aspartate], the “inhibition of pyruvate carboxylation” value in [4], in series [5] and in series [7] was “not inhibited” in each case. Moreover, the “decrease of kcat in the presence of inhibitor” value in [6] was 2-5 fold.

As to `N[C@@H](CCC(=O)O)C(=O)O` [L-glutamate], in [3] (WT SaPC, nonspecific effect (Figure S5)), the “concentration at which pyruvate carboxylation is inhibited” value is on record as “exceeding 100 mM”.

`CC(=O)SCCNC(=O)CCNC(=O)[C@H](O)C(C)(C)CO` [acetylpantetheine]: the “binding and activation of PC” value in series [8] is reported as “binds to but does not activate PC”.

Turning to `O=C(O)C(=O)Cc1ccccc1` [phenylpyruvate], in series [1], the “change of potency in the presence of acetyl-CoA” value is reported as “significantly reduced potency”. Further, in [2], the “inhibition of pyruvate carboxylation” value is given as “inhibited” and the “change of inhibition in the presence of acetyl-CoA” value was “unchanged”.

In the case of ΔBCΔBCCP SaPC (domain or fragment), the stoichiometry N in series [9] was 2.

B1: Staphylococcus aureus pyruvate carboxylase, wild type (enzyme)
chain: MKQIKKLLVANRGEIAIRIFRAAAELDISTVAIYSNEDKSSLHRYKADESYLVGSDLGPAESYLNIERIIDVAKQANVDAIHPGYGFLSENEQFARRCAEEGIKFIGPHLEHLDMFGDKVKARTTAIKADLPVIPGTDGPIKSYELAKEFAEEAGFPLMIKATSGGGGKGMRIVREESELEDAFHRAKSEAEKSFGNSEVYIERYIDNPKHIEVQVIGDEHGNIVHLFERDCSVQRRHQKVVEVAPSVGLSPTLRQRICDAAIQLMENIKYVNAGTVEFLVSGDEFFFIEVNPRVQVEHTITEMVTGIDIVKTQILVAAGADLFGEEINMPQQKDITTLGYAIQCRITTEDPLNDFMPDTGTIIAYRSSGGFGVRLDAGDGFQGAEISPYYDSLLVKLSTHAISFKQAEEKMVRSLREMRIRGVKTNIPFLINVMKNKKFTSGDYTTKFIEETPELFDIQPSLDRGTKTLEYIGNVTINGFPNVEKRPKPDYELASIPTVSSSKIASFSGTKQLLDEVGPKGVAEWVKKQDDVLLTDTTFRDAHQSLLATRVRTKDMINIASKTADVFKDGFSLEMWGGATFDVAYNFLKENPWERLERLRKAIPNVLFQMLLRASNAVGYKNYPDNVIHKFVQESAKAGIDVFRIFDSLNWVDQMKVANEAVQEAGKISEGTICYTGDILNPERSNIYTLEYYVKLAKELEREGFHILAIKDMAGLLKPKAAYELIGELKSAVDLPIHLHTHDTSGNGLLTYKQAIDAGVDIIDTAVASMSGLTSQPSANSLYYALNGFPRHLRTDIEGMESLSHYWSTVRTYYSDFESDIKSPNTEIYQHEMPGGQYSNLSQQAKSLGLGERFDEVKDMYRRVNFLFGDIVKVTPSSKVVGDMALYMVQNDLDEQSVITDGYKLDFPESVVSFFKGEIGQPVNGFNKDLQAVILKGQEALTARPGEYLEPVDFEKVRELLEEEQQGPVTEQDIISYVLYPKVYEQYIQTRNQYGNLSLLDTPTFFFGMRNGETVEIEIDKGKRLIIKLETISEPDENGNRTIYYAMNGQARRIYIKDENVHTNANVKPKADKSNPSHIGAQMPGSVTEVKVSVGETVKANQPLLITEAMKMETTIQAPFDGVIKQVTVNNGDTIATGDLLIEIEKATD
modifications: biotin, covalently tethered to the BCCP domain (co-expressed with BirA to ensure complete biotinylation; residue not stated)
Regarding B1, the “stoichiometry N” value in [10] turned out to be 4.

B2: R21A SaPC (enzyme)
chain: B1 chain with R21A
modifications: biotin, covalently tethered to the BCCP domain (co-expressed with BirA to ensure complete biotinylation; residue not stated)
As to B2, the “stoichiometry N” value in series [10] came out at 4.

B3: E418A SaPC (enzyme)
chain: B1 chain with E418A
modifications: biotin, covalently tethered to the BCCP domain (co-expressed with BirA to ensure complete biotinylation; residue not stated)
Regarding B3, in series [10], the “stoichiometry N” value worked out at 4.

B4: K46A SaPC (enzyme)
chain: B1 chain with K46A
modifications: biotin, covalently tethered to the BCCP domain (co-expressed with BirA to ensure complete biotinylation; residue not stated)
As to B4, the “stoichiometry N” value in series [10] came out at 4.

Source of the values: publication PMC10693930 (Biochemistry, 2023).
